From ChEMBL document CHEMBL1949649, “5-sulfonyl-benzimidazoles as selective CB2 agonists-part 2” (Bioorg Med Chem Lett, 2012)
Converted amounts (≈) assume the structure as drawn. The source made the active and inactive calls. The calls are words filed in the database; no cut-off is given here.

Experiments:
[1] = Drug metabolism in human liver microsomes after 15 mins; format: ADME, Microsome; conditions: read-out: Drug metabolism
Cannabinoid receptor 1 = Cannabinoid receptor 1 (Homo sapiens, UniProt P21554); experiment: Agonist activity at human CB1 receptor; format: functional
Cannabinoid receptor 2 = Cannabinoid receptor 2 (Homo sapiens, UniProt P34972); experiment: Agonist activity at human CB2 receptor; format: functional
Rattus norvegicus [2] = experiment: Toxicity in rat assessed as decrease in body temperature at 10 mg/kg, ip by modified tetrad test; format: organism-based; set-up: dose 10 mg/kg, route intraperitoneal; conditions: in vivo
[3] = Kinetic solubility of the compound at pH 7.4; format: physicochemical; conditions: buffer, read-out: Kinetic_solubility
Rattus norvegicus [4] = experiment: Toxicity in rat assessed as appearance of flat body posture at 2.5 mg/kg, ip by modified tetrad test; format: organism-based; set-up: dose 2.5 mg/kg, route intraperitoneal; conditions: in vivo
[5] = Absolute oral bioavailability in Beagle dog at 5 mg/kg; format: ADME, organism-based, Canis lupus familiaris; conditions: in vivo
Summary of the method: (§1)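 Beagle dogs dosed at 1 mg/kg iv and 5 mg/kg po; plasma kinetics give clearance, volume of distribution, iv and po half-life, and absolute oral bioavailability.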

Rattus norvegicus [6] = experiment: Toxicity in rat up to 40 mg/kg, ip by modified tetrad test; format: organism-based; set-up: dose 40 mg/kg, route intraperitoneal; conditions: in vivo
[7] = Half life in Sprague-Dawley rat at 2.5 mg/kg, iv; format: ADME, organism-based; set-up: dose 2.5 mg/kg, route intravenous; conditions: in vivo
Mus musculus = experiment: Antiinflammatory activity in mouse EAE model of multiple sclerosis assessed as delay in neurological signs of autoimmune encephalomyelitis disease progression at 40 mg/kg/day, po administered from day 8 to day 16; format: functional, organism-based
Summary of the method: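 Mice with experimental autoimmune encephalomyelitis given chronic oral dosing at 40 mg/kg; neurological signs scored as EAE disease scores over time.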

[8] = Drug metabolism in rat liver microsomes at 5 uM after 60 mins; format: ADME, Microsome; conditions: read-out: Drug metabolism
Summary of the method: (§2)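 Test compound incubated at 5 µM with liver microsomes (human, rat, mouse or dog) for 60 min; read-out is % of compound metabolised.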

[9] = Drug metabolism in human liver microsomes at 5 uM after 60 mins; format: ADME, Microsome; conditions: read-out: Drug metabolism; summary of the method: as §2
Rattus norvegicus [10] = experiment: Antinociceptive activity in rat at 10 mg/kg by hot plate method; format: functional, organism-based; set-up: dose 10 mg/kg
[11] = Half life in Beagle dog at 5 mg/kg, po; format: ADME, organism-based, Canis lupus familiaris; set-up: dose 5 mg/kg, route oral; conditions: in vivo; summary of the method: as §1
[12] = Volume of distribution in Beagle dog at 1 mg/kg, iv and 5 mg/kg, po; format: ADME, organism-based, Canis lupus familiaris; conditions: in vivo; summary of the method: as §1
Rattus norvegicus [13] = experiment: Antinociceptive activity in rat at 10 mg/kg by paw flick test; format: functional, organism-based; set-up: dose 10 mg/kg
Rattus norvegicus [14] = organism: Rattus norvegicus; experiment: Antihyperalgesic activity against carrageenan-induced thermal hyperalgesia in rat; format: functional, organism-based
[15] = Drug metabolism in mouse liver microsomes at 5 uM after 60 mins; format: ADME, Microsome; conditions: read-out: Drug metabolism; summary of the method: as §2
[16] = Solubility of the compound in 10% cyclodextrin
[17] = Clearance in Sprague-Dawley rat at 2.5 mg/kg, iv and 10 mg/kg, po; format: ADME, organism-based; conditions: in vivo
Rattus norvegicus [18] = experiment: Antiallodynic activity in rat chronic constriction injury-induced neuropathic pain model assessed as reversal of pain response at 10 to 40 mg/kg/day, sc; format: functional, organism-based
Summary of the method: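 Chronic constriction injury of rats (n = 7 per group); daily subcutaneous dosing over repeated days, with morphine as comparator. Cold allodynia read as lifting on a cold plate at 0 °C for 4 min.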

[19] = Absolute oral bioavailability in Sprague-Dawley rat at 10 mg/kg; format: ADME, organism-based; conditions: in vivo
[20] = Solubility of the compound in water; format: physicochemical
[21] = Half life in Beagle dog at 1 mg/kg, iv; format: ADME, organism-based, Canis lupus familiaris; set-up: dose 1 mg/kg, route intravenous; conditions: in vivo; summary of the method: as §1
[22] = Half life in Sprague-Dawley rat at 10 mg/kg, po; format: ADME, organism-based; set-up: dose 10 mg/kg, route oral; conditions: in vivo
Rattus norvegicus [23] = organism: Rattus norvegicus; experiment: Antihyperalgesic activity against Freund's adjuvant-induced thermal hyperalgesia in rat; format: functional, organism-based
[24] = Volume of distribution in Sprague-Dawley rat at 2.5 mg/kg, iv and 10 mg/kg, po; format: ADME, organism-based; conditions: in vivo
[25] = Ratio drug uptake in brain to plasma of Sprague-Dawley rat at 2.5 mg/kg, iv and 10 mg/kg, po; format: ADME, organism-based; conditions: read-out: BPR
Summary of the method: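 Rat tissue distribution study; brain and plasma levels compared as brain/plasma ratio.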

[26] = Drug metabolism in dog liver microsomes at 5 uM after 60 mins; format: ADME, Canis lupus familiaris, Microsome; conditions: read-out: Drug metabolism; summary of the method: as §2
Rattus norvegicus [27] = experiment: Antinociceptive activity in rat at 10 mg/kg by tail withdrawal reflex test; format: functional, organism-based; set-up: dose 10 mg/kg
[28] = Clearance in Beagle dog at 1 mg/kg, iv and 5 mg/kg, po; format: ADME, organism-based, Canis lupus familiaris; conditions: in vivo; summary of the method: as §1
[29] = Lipophilicity, Log P of the compound; format: physicochemical; conditions: octanol/water

Sequence of Cannabinoid receptor 2 (P34972 whole entry): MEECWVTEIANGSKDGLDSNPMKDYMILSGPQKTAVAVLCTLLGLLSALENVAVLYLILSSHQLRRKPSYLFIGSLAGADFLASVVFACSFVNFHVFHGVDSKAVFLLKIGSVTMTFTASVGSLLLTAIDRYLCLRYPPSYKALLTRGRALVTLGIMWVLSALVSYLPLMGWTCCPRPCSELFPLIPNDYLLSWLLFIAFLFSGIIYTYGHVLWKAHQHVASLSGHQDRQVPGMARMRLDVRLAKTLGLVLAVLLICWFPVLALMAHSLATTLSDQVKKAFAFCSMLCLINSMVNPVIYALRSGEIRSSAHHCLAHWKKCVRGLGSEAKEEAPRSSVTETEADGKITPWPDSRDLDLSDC
Sequence of Cannabinoid receptor 1 (P21554 whole entry): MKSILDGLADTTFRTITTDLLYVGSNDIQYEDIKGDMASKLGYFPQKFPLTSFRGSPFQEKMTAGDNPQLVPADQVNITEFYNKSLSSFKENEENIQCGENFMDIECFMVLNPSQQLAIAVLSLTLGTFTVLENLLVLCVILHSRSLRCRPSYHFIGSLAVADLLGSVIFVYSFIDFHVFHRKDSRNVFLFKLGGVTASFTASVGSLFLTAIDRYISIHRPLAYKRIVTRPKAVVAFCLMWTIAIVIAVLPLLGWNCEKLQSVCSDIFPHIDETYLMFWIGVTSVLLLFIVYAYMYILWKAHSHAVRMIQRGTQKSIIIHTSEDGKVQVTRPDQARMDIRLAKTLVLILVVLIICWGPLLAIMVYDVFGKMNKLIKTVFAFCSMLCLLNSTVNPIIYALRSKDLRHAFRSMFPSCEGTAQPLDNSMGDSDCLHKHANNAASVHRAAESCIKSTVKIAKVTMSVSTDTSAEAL

Question: Which metabolised at 0.25 h [1] does the source give for `COC(=O)N1CCC(Cn2c(C(C)(C)C)nc3cc(S(=O)(=O)CCCC(F)(F)F)ccc32)CC1` here?
Answer: Its metabolised at 0.25 h is 54%.

Question: And the EC50 (Cannabinoid receptor 1)?
Answer: The EC50 was > 10000 nM.

Question: Which metabolised at 0.25 h [1] does the source give for `CC(=O)N1CCC(Cn2c(C(C)(C)C)nc3cc(S(=O)(=O)C4CCCC4)ccc32)CC1` here?
Answer: Its metabolised at 0.25 h is 87%.

Question: What about the EC50 (Cannabinoid receptor 1) of the same compound?
Answer: The EC50 was > 10000 nM.

Question: With `COCCS(=O)(=O)c1ccc2c(c1)nc(C(C)(C)C)n2CC1CCN(C(C)=O)CC1` as the compound, how does the EC50 (Cannabinoid receptor 1) read?
Answer: Its EC50 is > 10000 nM.

Question: Which results are given for `CCC(=O)N1CCC(Cn2c(C(C)(C)C)nc3cc(S(=O)(=O)CCCC(F)(F)F)ccc32)CC1`?
Answer: metabolised at 0.25 h [1]: 4%; EC50 (Cannabinoid receptor 1): > 10000 nM

Question: Which metabolised at 0.25 h [1] does the source give for `CC(=O)NCCc1cc(S(=O)(=O)c2ccc3c(c2)nc(C(C)(C)C)n3CC2CCOCC2)ccn1` here?
Answer: The metabolised at 0.25 h was 44%.

Question: Which EC50 (Cannabinoid receptor 2) does the source give for `CC(=O)N1CCC(Cn2c(C(C)(C)C)nc3cc(S(=O)(=O)c4ccc(F)cc4)ccc32)CC1` here?
Answer: The EC50 was 2.9 nM.

Question: And the Activity (Rattus norvegicus [2])?
Answer: The Activity was “Toxic”.

Question: And the metabolised at 0.25 h [1]?
Answer: Its metabolised at 0.25 h is 8%.

Question: What about the EC50 (Cannabinoid receptor 1) of the same compound?
Answer: Its EC50 is > 10000 nM.

Question: Which EC50 (Cannabinoid receptor 2) does the source give for `COCCCOc1cc(S(=O)(=O)c2ccc3c(c2)nc(C(C)(C)C)n3CC2CCOCC2)ccn1` here?
Answer: Its EC50 is 0.5 nM.

Question: What about the metabolised at 0.25 h [1] of the same compound?
Answer: The metabolised at 0.25 h was 100%.

Question: Which metabolised at 0.25 h [1] does the source give for `CCOc1cc(S(=O)(=O)c2ccc3c(c2)nc(C(C)(C)C)n3CC2CCOCC2)ccn1` here?
Answer: The metabolised at 0.25 h was 48%.

Question: What about the EC50 (Cannabinoid receptor 1) of the same compound?
Answer: Its EC50 is 1280 nM.

Question: What about the solubility kinetic [3] of the same compound?
Answer: The solubility kinetic was < 1 µM.

Question: With `CC(C)(C)c1nc2cc(S(=O)(=O)c3ccnc(OCCCO)c3)ccc2n1CC1CCOCC1` as the compound, how does the EC50 (Cannabinoid receptor 2) read?
Answer: Its EC50 is 1.2 nM.

Question: What about the metabolised at 0.25 h [1] of the same compound?
Answer: The metabolised at 0.25 h was 40%.

Question: For `CCS(=O)(=O)c1ccc2c(c1)nc(C(C)(C)C)n2CC1CCN(C(C)=O)CC1`, which EC50 (Cannabinoid receptor 2) is on record?
Answer: Its EC50 is 8.4 nM.

Question: What about the metabolised at 0.25 h [1] of the same compound?
Answer: Its metabolised at 0.25 h is 13%.

Question: What about the EC50 (Cannabinoid receptor 1) of the same compound?
Answer: Its EC50 is > 10000 nM.

Question: With `CC(C)(C)c1nc2cc(S(=O)(=O)CCCC(F)(F)F)ccc2n1CC1CCOCC1` as the compound, how does the EC50 (Cannabinoid receptor 2) read?
Answer: Its EC50 is 1.1 nM.

Question: And the Activity (Rattus norvegicus [2])?
Answer: Its Activity is “Toxic”.

Question: What about the metabolised at 0.25 h [1] of the same compound?
Answer: Its metabolised at 0.25 h is 36%.

Question: And the Activity (Rattus norvegicus [4])?
Answer: Its Activity is “Toxic”.

Question: What about the EC50 (Cannabinoid receptor 1) of the same compound?
Answer: The EC50 was 320 nM.

Question: Which results are given for `CC(=O)N1CCC(Cn2c(C(C)(C)C)nc3cc(S(=O)(=O)CC4CC4)ccc32)CC1`?
Answer: bioavailability [5]: 86%; EC50 (Cannabinoid receptor 2): 8.2 nM; Activity (Rattus norvegicus [6]): Non-toxic; half-life [7]: 1.3 h; Activity (Mus musculus): Active; metabolised at 1 h, 5 µM [8]: 0%; metabolised at 0.25 h [1]: 18%; metabolised at 1 h, 5 µM [9]: 5%; Activity (Rattus norvegicus [10]): inactive; half-life [11]: 3.2 h; Vd [12]: 1.9 L/kg; Activity (Rattus norvegicus [13]): inactive; Activity (Rattus norvegicus [14]): inactive; metabolised at 1 h, 5 µM [15]: 12%; solubility [16]: 25 mg/mL (≈ 57.9 mM); clearance [17]: 41.7 mL/min/kg; Activity (Rattus norvegicus [18]): inactive; EC50 (Cannabinoid receptor 1): > 10000 nM; bioavailability [19]: 56%; solubility [20]: 1.5 mg/mL (≈ 3.48 mM); half-life [21]: 3 h; half-life [22]: 4 h; Activity (Rattus norvegicus [23]): inactive; Vd [24]: 4.4 L/kg; Kp [25]: 0.18; metabolised at 1 h, 5 µM [26]: 4%; Activity (Rattus norvegicus [27]): inactive; clearance [28]: 13.3 mL/min/kg; logP [29]: 1.67

Question: What does the source list for `COCCCc1cc(S(=O)(=O)c2ccc3c(c2)nc(C(C)(C)C)n3CC2CCOCC2)ccn1`?
Answer: EC50 (Cannabinoid receptor 2): 1.1 nM; metabolised at 0.25 h [1]: 93%; EC50 (Cannabinoid receptor 1): > 10000 nM

Question: With `CC(C)(C)c1nc2cc(S(=O)(=O)CC3CC3)ccc2n1CC1CCS(=O)(=O)CC1` as the compound, how does the EC50 (Cannabinoid receptor 2) read?
Answer: The EC50 was 8.4 nM.

Question: What about the metabolised at 0.25 h [1] of the same compound?
Answer: The metabolised at 0.25 h was 2%.

Question: What about the EC50 (Cannabinoid receptor 1) of the same compound?
Answer: Its EC50 is 2680 nM.

Question: For `CC(=O)N1CCC(Cn2c(C(C)(C)C)nc3cc(S(=O)(=O)c4ccncc4)ccc32)CC1`, which EC50 (Cannabinoid receptor 2) is on record?
Answer: Its EC50 is 4.6 nM.

Question: And the metabolised at 0.25 h [1]?
Answer: Its metabolised at 0.25 h is 29%.

Question: And the EC50 (Cannabinoid receptor 1)?
Answer: The EC50 was > 10000 nM.
